Measured values reported in ChEMBL document CHEMBL1909548, “Ligustrazine derivatives. Part 5: design, synthesis and biological evaluation of novel ligustrazinyloxy-cinnamic acid derivatives as potent cardiovascular agents” (Eur J Med Chem, 2011).
pEC50, pIC50: −log10 of the molar value.

Experiments:
[1] = Antiplatelet activity in rabbit platelet rich plasma assessed as inhibition rate of ADP-induced platelet aggregation at 200 uM after 5 mins by aggregometry; type: functional; details: Oryctolagus cuniculus
How it was run: (§1)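 Rabbit platelet-rich plasma obtained by centrifuging blood at 1000 rpm for 5 min. Platelet-poor plasma (3000 rpm, 15 min) served as the reference. Platelets were adjusted to 3×10¹¹/L. PRP was mixed with compound at final levels 400, 200, 100 or 50 and incubated at 37 °C for 5 min before aggregation was read. IC50 was derived by linear regression.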

[2] = Antiplatelet activity in rabbit platelet rich plasma assessed as inhibition rate of ADP-induced platelet aggregation at 100 uM after 5 mins by aggregometry; type: functional; details: Oryctolagus cuniculus; how it was run: as §1
[3] = Antiplatelet activity in rabbit platelet rich plasma assessed as inhibition rate of ADP-induced platelet aggregation at 50 uM after 5 mins by aggregometry; type: functional; details: Oryctolagus cuniculus; how it was run: as §1
[4] = Antiplatelet activity in rabbit platelet rich plasma assessed as inhibition of ADP-induced platelet aggregation after 5 mins by aggregometry; type: functional; details: Oryctolagus cuniculus; how it was run: as §1
ECV-304 [5] = experiment: Protection against H2O2-induced toxicity in human ECV304 cells assessed as proliferation rate at 100 uM pretreated for 24 hrs before H2O2 challenge measured after 12 hrs by MTT assay; type: functional; details: read-out: Activity
How it was run: (§2)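 ECV-304 cells were seeded at 6×10³/well and grown to confluence. Cells were pretreated 24 h with compound in DMSO (final ≤0.05%), then given H2O2 (150) for 12 h at 37 °C, 5% CO2. MTT (5 mg/mL) was added for 4 h, formazan dissolved in DMSO, and A570 read. Proliferation rate = [OD(compd)−OD(H2O2)]/[OD(control)−OD(H2O2)]×100%. EC50 was calculated from proliferation rates by formula.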

ECV-304 [6] = experiment: Protection against H2O2-induced toxicity in human ECV304 cells assessed as proliferation rate at 50 uM pretreated for 24 hrs before H2O2 challenge measured after 12 hrs by MTT assay; type: functional; details: read-out: Activity; how it was run: as §2
ECV-304 [7] = experiment: Protection against H2O2-induced toxicity in human ECV304 cells assessed as proliferation rate at 25 uM pretreated for 24 hrs before H2O2 challenge measured after 12 hrs by MTT assay; type: functional; details: read-out: Activity; how it was run: as §2
ECV-304 [8] = experiment: Protection against H2O2-induced toxicity in human ECV304 cells assessed as proliferation rate at 12.5 uM pretreated for 24 hrs before H2O2 challenge measured after 12 hrs by MTT assay; type: functional; details: read-out: Activity; how it was run: as §2
ECV-304 [9] = experiment: Protection against H2O2-induced toxicity in human ECV304 cells assessed as proliferation rate pretreated for 24 hrs before H2O2 challenge measured after 12 hrs by MTT assay; type: functional, cell-based; how it was run: as §2
[10] = Antiplatelet activity in rabbit platelet rich plasma assessed as inhibition rate of ADP-induced platelet aggregation at 400 uM after 5 mins by aggregometry; type: functional; details: Oryctolagus cuniculus; how it was run: as §1
ECV-304 [11] = experiment: Ratio of Ligustrazine EC50 to compound EC50 for protection against H2O2-induced toxicity in human ECV304 cells pretreated for 24 hrs before H2O2 challenge measured after 12 hrs by MTT assay

Structure (SMILES) | inhibition at 200 µM [1] [%] | inhibition at 100 µM [2] [%] | inhibition at 50 µM [3] [%] | pIC50 [4] | growth at 100 µM (ECV-304 [5]) [%] | growth at 50 µM (ECV-304 [6]) [%] | growth at 25 µM (ECV-304 [7]) [%] | growth at 12.5 µM (ECV-304 [8]) [%] | pEC50 (ECV-304 [9]) | inhibition at 400 µM [10] [%] | EC50 ratio (TMP/compound) (ECV-304 [11])
COc1cc(/C=C/C(=O)O)ccc1OCc1nc(C)c(C)nc1C | 51.9 | 47 | 17.5 | 3.80 | -19.6 | -17.8 | -22.4 | -12.5 | 3.53 | 73.2 | 
Cc1nc(C)c(COc2ccc(/C=C/C(=O)O)cc2O)nc1C | 60 | 11.8 | 3.46 | 3.75 | 170 | 157 | 131 | 15.3 | 4.34 | 87 | 
O=C(O)/C=C/c1ccc(Cn2ccnc2)cc1 [OZAGREL] | 45.4 | 27.3 | 23.3 | 3.44 |  |  |  |  |  | 55.3 | 
CCOC(=O)/C=C/c1cc(Cl)ccc1OCc1nc(C)c(C)nc1C | 14.5 | 11.3 | 7.66 | < 2.70 |  | -186 | -94.4 | -0.46 | 1.77 | 18.7 | 
Cc1nc(C)c(COc2ccccc2/C=C/C(=O)O)nc1C | 70.2 | 62.3 | 46.1 | 4.27 | -34.6 | 237 | 370 | 183 | 3.30 | 76.8 | 
CCOC(=O)/C=C/c1ccc(OCc2nc(C)c(C)nc2C)c(OC)c1 | 40.2 | 36.9 | 26.2 | 3.35 | 70.2 | 50.9 | 43.5 | 29.5 | 3.96 | 49.5 | 
Cc1nc(C)c(COc2c(Br)cc(/C=C/C(=O)O)cc2Br)nc1C | 38.6 | 62.8 | 5.3 | 2.89 | -85.8 | -113 | -104 | -83.8 | 2.48 | 55.4 | 
CCOC(=O)/C=C/c1cc(Br)c(OCc2nc(C)c(C)nc2C)c(Br)c1 | 16.3 | 10.7 | 6.77 | < 2.70 |  | 66.1 | 57 | -130 | 2.71 | 20.7 | 
CCOC(=O)/C=C/c1cc(Br)cc(Br)c1OCc1nc(C)c(C)nc1C | 15.8 | 13.5 | 9.8 | < 2.70 |  | 73.9 | -6.88 | -25.7 | 2.80 | 16.1 | 
Cc1nc(C)c(COc2ccc(/C=C/C(=O)O)cc2)nc1C | 29 | 13.4 | 18.8 | 2.85 | 46.6 | 90.4 | 2.01 | -55 | 4.07 | 27.6 | 
CCOC(=O)/C=C/c1cc(OC)c(OCc2nc(C)c(C)nc2C)c(OC)c1 | 38.5 | 35 | 31 | 3.20 | -180 | -94.2 | -81.9 | -31.1 | 2.64 | 48.1 | 
Cc1nc(C)c(COc2c(Br)cc(Br)cc2/C=C/C(=O)O)nc1C | 33.1 | 20 | 18.1 | 2.88 | -24.8 | 48.5 | 4.21 | -22.3 | 3.81 | 37.4 | 
CCOC(=O)/C=C/c1ccc(OCc2nc(C)c(C)nc2C)cc1 | 15.5 | 11.9 | 9.8 | < 2.70 | -7.56 | -6.36 | -10.8 | -1.79 | 3.69 | 22.7 | 
CCOC(=O)/C=C/c1ccc(OCc2nc(C)c(C)nc2C)c(O)c1 | 25.7 | 23 | 13.9 | 2.86 | 37.3 | 10.3 | -8.45 | -18.7 | 3.86 | 41.8 | 
Cc1nc(C)c(C)nc1C [LIGUSTRAZINE] |  |  |  |  | 42.8 | 22.1 | 12.7 | 10.4 | 3.22 |  | 
COc1cccc(/C=C/C(=O)O)c1OCc1nc(C)c(C)nc1C | 28.4 | 26.1 | 8.97 | 3.28 |  | 50.3 | -0.71 | -164 | 2.44 | 47.6 | 
CCOC(=O)/C=C/c1cccc(OC)c1OCc1nc(C)c(C)nc1C | 12.5 | 10.5 | 6.97 | < 2.70 |  | 16.6 | 58.7 | -92.5 | 2.52 | 28.1 | 
CCOC(=O)/C=C/c1ccccc1OCc1nc(C)c(C)nc1C | 33.4 | 30.1 | 16.4 | 3.30 |  | 327 | -109 | -1.24 | 2.81 | 48.1 | 
CCOC(=O)/C=C/c1cccc(OCc2nc(C)c(C)nc2C)c1 | 34.8 | 29.4 | 14.5 | 3.20 |  | 278 | -180 | -1.52 | 2.36 | 43 | 
COc1cc(/C=C/C(=O)O)cc(OC)c1OCc1nc(C)c(C)nc1C | 47.3 | 41 | 33 | 3.74 | -132 | -95.9 | -33.8 | -74.6 | 2.45 | 64.3 | 
Cc1nc(C)c(COc2ccc(Cl)cc2/C=C/C(=O)O)nc1C | 45.6 | 38.4 | 24.7 | 2.98 |  | -153 | -44 | -98.3 | 2.03 | 67 | 
Cc1nc(C)c(COc2cccc(/C=C/C(=O)O)c2)nc1C | 57.2 | 46.6 | 30 | 3.79 | 175 | 473 | 378 | 306 | 4.70 | 60.8 | 30
